Data taken from ChEMBL document CHEMBL1155834, “Antimicrobial diterpenes from Trigonostemon chinensis” (2008).
Converted amounts (≈) assume the structure as drawn.

Legend:
Format in all cases: functional
[1] = system: Helicobacter pylori; assay: Antibacterial activity against Helicobacter pylori SS1 after 96 hrs; conditions: SS1, 96 h
In short: (§1)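 Agar plates inoculated with H. pylori cells suspended in saline at 10^8 cfu/mL, incubated 37 °C for 96 h microaerobically (5% O2, 10% CO2, 85% N2) alongside blank and positive controls. Triplicate tests.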

[2] = system: Helicobacter pylori; assay: Antibacterial activity against metronidazole-resistant Helicobacter pylori ATCC 43504 after 96 hrs; conditions: ATCC 43504, 96 h; in short: as §1
[3] = system: Candida albicans; assay: Antifungal activity against Candida albicans after 48 hrs
In short: (§2)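 Fungi grown in Sabouraud dextrose broth with compound at 37 °C for 48 h. MIC is the lowest concentration completely inhibiting visible growth.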

[4] = system: Shigella flexneri; assay: Antibacterial activity against Shigella flexneri after 18 hrs
In short: (§3)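 Broth dilution in Mueller Hinton broth, compounds dissolved in DMSO. Cells incubated aerobically with compound at 37 °C for 18 h, with DMSO-only blank cultures. MIC is the lowest concentration giving complete inhibition of visible growth.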

[5] = system: Nannizzia gypsea; assay: Antifungal activity against Microsporum gypseum after 48 hrs; in short: as §2
[6] = system: Micrococcus luteus; assay: Antibacterial activity against Micrococcus luteus ATCC 9341 after 18 hrs; conditions: ATCC 9341, 18 h; in short: as §3
[7] = system: Bacillus subtilis; assay: Antibacterial activity against Bacillus subtilis CMCC 63501 after 18 hrs; in short: as §3
[8] = system: Escherichia coli; assay: Antibacterial activity against Escherichia coli after 18 hrs; in short: as §3
[9] = system: Staphylococcus aureus; assay: Antibacterial activity against Staphylococcus aureus ATCC 25923 after 18 hrs; conditions: ATCC 25923, 18 h; in short: as §3
[10] = system: Pseudomonas aeruginosa; assay: Antibacterial activity against Pseudomonas aeruginosa after 18 hrs; in short: as §3
[11] = system: Staphylococcus epidermidis; assay: Antibacterial activity against Staphylococcus epidermidis ATCC 12228 after 18 hrs; conditions: ATCC 12228, 18 h; in short: as §3

| Structure (SMILES) | MIC [1] | MIC [2] | MIC [3] | MIC [4] | MIC [5] | MIC [6] | MIC [7] | MIC [8] | MIC [9] | MIC [10] | MIC [11] |
| --- | --- | --- | --- | --- | --- | --- | --- | --- | --- | --- | --- |
| C=Cc1c(C)c(O)cc2c1CC[C@H](C(=C)C)[C@@]2(C)CCC(=O)OC | 25 µg/mL (≈ 76.1 µM) | 50 µg/mL (≈ 152 µM) | > 50 µg/mL | > 50 µg/mL | 50 µg/mL (≈ 152 µM) | 6.25 µg/mL (≈ 19 µM) | 3.12 µg/mL (≈ 9.5 µM) | > 50 µg/mL | 12.5 µg/mL (≈ 38.1 µM) | > 50 µg/mL | 6.25 µg/mL (≈ 19 µM) |
| C=Cc1c(C)c(O)cc2c1CC[C@H](C(=C)C)[C@@]2(C)CCC(=O)O | 25 µg/mL (≈ 79.5 µM) | > 50 µg/mL | > 50 µg/mL | > 50 µg/mL | > 50 µg/mL | > 50 µg/mL | > 50 µg/mL | > 50 µg/mL | > 50 µg/mL | > 50 µg/mL | > 50 µg/mL |
| C=CCc1ccc(O)c(-c2cc(CC=C)ccc2O)c1 [MAGNOLOL] |  |  |  | > 50 µg/mL |  | 6.25 µg/mL (≈ 23.5 µM) | 12.5 µg/mL (≈ 46.9 µM) | > 50 µg/mL | 12.5 µg/mL (≈ 46.9 µM) | > 50 µg/mL | 6.25 µg/mL (≈ 23.5 µM) |
| Cc1ncc([N+](=O)[O-])n1CCO [METRONIDAZOLE] | 0.5 µg/mL (≈ 2.92 µM) | 128 µg/mL (≈ 748 µM) |  |  |  |  |  |  |  |  |  |
| COC(=O)C1=CC[C@@]23CC[C@@H]([C@@](C)(/C=C/C=C(\C)C(=O)O)OC2=O)[C@@]3(OC(C)=O)CC1 [PSEUDOLARIC ACID B] |  |  | 6.25 µg/mL (≈ 14.5 µM) |  | 12.5 µg/mL (≈ 28.9 µM) |  |  |  |  |  |  |
| C=CC1=C(C)C(=O)C=C2[C@@]1(O)CC[C@H](C(=C)C)[C@@]2(C)CCC(=O)OC [TRIGONOCHINENE A] | 25 µg/mL (≈ 72.6 µM) | 50 µg/mL (≈ 145 µM) | > 50 µg/mL | > 50 µg/mL | > 50 µg/mL | > 50 µg/mL | > 50 µg/mL | > 50 µg/mL | > 50 µg/mL | > 50 µg/mL | > 50 µg/mL |
| C=CC1=C(C)C(=O)C=C2[C@]1(O)CC[C@H](C(=C)C)[C@@]2(C)CCC(=O)OC [TRIGONOCHINENE B] | 12.5 µg/mL (≈ 36.3 µM) | 25 µg/mL (≈ 72.6 µM) | > 50 µg/mL | > 50 µg/mL | > 50 µg/mL | > 50 µg/mL | > 50 µg/mL | > 50 µg/mL | > 50 µg/mL | > 50 µg/mL | > 50 µg/mL |
| C=CC1=C(C)C(=O)C=C2[C@]1(OO)CC[C@H](C(=C)C)[C@@]2(C)CCC(=O)OC [TRIGONOCHINENE C] | 50 µg/mL (≈ 139 µM) | 50 µg/mL (≈ 139 µM) | > 50 µg/mL | > 50 µg/mL | > 50 µg/mL | 12.5 µg/mL (≈ 34.7 µM) | 12.5 µg/mL (≈ 34.7 µM) | > 50 µg/mL | 50 µg/mL (≈ 139 µM) | > 50 µg/mL | 25 µg/mL (≈ 69.4 µM) |
| C=CC1=C(C)C(=O)C=C2[C@]13O[C@H]3C[C@H](C(=C)C)[C@@]2(C)CCC(=O)OC [TRIGONOCHINENE D] | 25 µg/mL (≈ 73 µM) | 50 µg/mL (≈ 146 µM) | > 50 µg/mL | > 50 µg/mL | > 50 µg/mL | > 50 µg/mL | > 50 µg/mL | > 50 µg/mL | > 50 µg/mL | > 50 µg/mL | > 50 µg/mL |
| COc1cc2c(cc(OC)c3cc(C)c(O)cc32)c(C)c1O [TRIGONOCHINENE E] | 25 µg/mL (≈ 83.8 µM) | > 50 µg/mL | 12.5 µg/mL (≈ 41.9 µM) | > 50 µg/mL | 6.25 µg/mL (≈ 20.9 µM) | 12.5 µg/mL (≈ 41.9 µM) | > 50 µg/mL | > 50 µg/mL | 6.25 µg/mL (≈ 20.9 µM) | > 50 µg/mL | 6.25 µg/mL (≈ 20.9 µM) |
